Reference: ChEMBL document CHEMBL1141258, “Prismatomerin, a new iridoid from Prismatomeris tetrandra. Structure elucidation, determination of absolute configuration, and cytotoxicity” (J Nat Prod, 2007)
The source made the active and inactive calls. No cut-off for these calls is given here.

Legend:
[1] = Toxicity in brine shrimp after 24 hrs; assay type: organism-based; details: artemia, in vivo; read-out: LD50
CCRF-CEM = experiment: Growth inhibition of human CCRF-CEM cells after 48 hrs by SRB assay; assay type: functional
Procedure, shortened: (§1)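 NCI 60 human tumour cell line in vitro anticancer screen, run at NCI. Compound tested at a minimum of five concentrations in 10-fold dilutions per cell line.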

HL-60 = experiment: Growth inhibition of human HL60 cells after 48 hrs by SRB assay; assay type: functional; details: HL-60, 48 h; procedure, shortened: as §1
RPMI-8226 = experiment: Growth inhibition of human RPMI8226 cells after 48 hrs by SRB assay; assay type: functional; details: RPMI-8226, 48 h; procedure, shortened: as §1
SR = experiment: Growth inhibition of human SR cells after 48 hrs by SRB assay; assay type: functional
Procedure, shortened: (§2)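 Run at NCI in the 60-human-tumor-cell-line anticancer screen. Each compound was tested at a minimum of five concentrations at 10-fold dilutions.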

A549 [2] = experiment: Growth inhibition of human A549 cells after 48 hrs by SRB assay; assay type: functional; details: A549, 48 h; procedure, shortened: as §2
NCI-H226 = experiment: Growth inhibition of human NCIH226 cells after 48 hrs by SRB assay; assay type: functional; details: NCI-H226, 48 h; procedure, shortened: as §2
NCI-H23 = experiment: Growth inhibition of human NCIH23 cells after 48 hrs by SRB assay; assay type: functional; details: NCI-H23, 48 h; procedure, shortened: as §1
[3] = Growth inhibition of human […] cells after 48 hrs by SRB assay; assay type: functional; procedure, shortened: as §2
NCI-H460 = experiment: Growth inhibition of human NCI-H460 cells after 48 hrs by SRB assay; assay type: functional; details: NCI-H460, 48 h; procedure, shortened: as §1
NCI-H522 = experiment: Growth inhibition of human NCI-H522 cells after 48 hrs by SRB assay; assay type: functional; details: NCI-H522, 48 h; procedure, shortened: as §1
HCT-116 = experiment: Growth inhibition of human HCT116 cells after 48 hrs by SRB assay; assay type: functional; procedure, shortened: as §2
MDA-MB-231 = experiment: Growth inhibition of human MDA-MB-231 cells after 48 hrs by SRB assay; assay type: functional; details: MDA-MB-231, 48 h; procedure, shortened: as §1
Hs-578T = experiment: Growth inhibition of human HS578T cells after 48 hrs by SRB assay; assay type: functional; procedure, shortened: as §1
[4] = (§3) Growth inhibition of human […] cells after 48 hrs by SRB assay; assay type: functional; procedure, shortened: as §2
MDA-MB235 = experiment: as §3; assay type: functional; procedure, shortened: as §2
T47D = experiment: Growth inhibition of human T47D cells after 48 hrs by SRB assay; assay type: functional; procedure, shortened: as §1
HCT-15 = experiment: Growth inhibition of human HCT15 cells after 48 hrs by SRB assay; assay type: functional; details: HCT-15, 48 h; procedure, shortened: as §2
KM12 = experiment: Growth inhibition of human KM12 cells after 48 hrs by SRB assay; assay type: functional; details: KM12, 48 h; procedure, shortened: as §2
SW-620 = experiment: Growth inhibition of human SW620 cells after 48 hrs by SRB assay; assay type: functional; details: SW-620, 48 h; procedure, shortened: as §1
SF-295 = experiment: Growth inhibition of human SF295 cells after 48 hrs by SRB assay; assay type: functional; procedure, shortened: as §2
SF-539 = experiment: Growth inhibition of human SF539 cells after 48 hrs by SRB assay; assay type: functional; details: SF-539, 48 h; procedure, shortened: as §2
SNB-75 = experiment: Growth inhibition of human SNB75 cells after 48 hrs by SRB assay; assay type: functional; procedure, shortened: as §1
LOX IMVI = experiment: Growth inhibition of human LOXIMVI cells after 48 hrs by SRB assay; assay type: functional; procedure, shortened: as §2
Malme-3M = experiment: Growth inhibition of human MALME-3M cells after 48 hrs by SRB assay; assay type: functional; procedure, shortened: as §1
SK-MEL-2 = experiment: Growth inhibition of human SK-MEL2 cells after 48 hrs by SRB assay; assay type: functional; procedure, shortened: as §2
SK-MEL-5 = experiment: Growth inhibition of human SKMEL5 cells after 48 hrs by SRB assay; assay type: functional; procedure, shortened: as §2
UACC-257 = experiment: Growth inhibition of human UACC257 cells after 48 hrs by SRB assay; assay type: functional; details: UACC-257, 48 h; procedure, shortened: as §1
[5] = Growth inhibition of human OVACAR3 cells after 48 hrs by SRB assay; assay type: functional; details: OVACAR3, 48 h; procedure, shortened: as §2
OVCAR-5 = experiment: Growth inhibition of human OVACAR5 cells after 48 hrs by SRB assay; assay type: functional; details: OVCAR-5, 48 h; procedure, shortened: as §2
SK-OV-3 = experiment: Growth inhibition of human SK-OV3 cells after 48 hrs by SRB assay; assay type: functional; details: SK-OV-3, 48 h; procedure, shortened: as §2
786-0 = experiment: Growth inhibition of human 786-0 cells after 48 hrs by SRB assay; assay type: functional; details: 786-0, 48 h; procedure, shortened: as §2
A498 = experiment: Growth inhibition of human A498 cells after 48 hrs by SRB assay; assay type: functional; details: A498, 48 h; procedure, shortened: as §2
CAKI-1 = experiment: Growth inhibition of human CAKI1 cells after 48 hrs by SRB assay; assay type: functional; details: CAKI-1, 48 h; procedure, shortened: as §2
RXF 393 = experiment: Growth inhibition of human RFX393 cells after 48 hrs by SRB assay; assay type: functional; details: RXF 393, 48 h; procedure, shortened: as §2
PC-3 = experiment: Growth inhibition of human PC3 cells after 48 hrs by SRB assay; assay type: functional; details: PC-3, 48 h; procedure, shortened: as §1
A549 [6] = experiment: Antiproliferative activity against human A549 cells after 5 days by MTT assay; details: A549, 120 h
SW480 = experiment: Antiproliferative activity against human SW480 cells after 5 days by MTT assay; details: SW480, 120 h
[7] = read-out: Log LC50 (the source's name) (converted)

For `COC(=O)C1=CO[C@@H]2O[C@H]3/C(=C\c4ccc(O)cc4)C(=O)O[C@]34C=C[C@H]1[C@H]24` [PRISMATOMERIN], the LC50 at 24 h [1] was 195 nM, the GI50 (CCRF-CEM) was 38 nM and the CC50 (CCRF-CEM; [7]) was over 100000 nM. It also gave a GI50 (HL-60) of under 10 nM, a CC50 (HL-60; [7]) of over 100000 nM and a GI50 (RPMI-8226) of under 10 nM. The CC50 (RPMI-8226; [7]) was over 100000 nM, the GI50 (SR) was 10.5 nM and the CC50 (SR; [7]) was over 100000 nM. It also gave a TGI (SR; read-out: Log TGI (converted)) of 468 nM, a GI50 (A549 [2]) of 295 nM and a CC50 (A549 [2]; [7]) of over 100000 nM. For the same compound, the TGI (A549 [2]; read-out: Log TGI (converted)) was 832 nM, the GI50 (NCI-H226) was 174 nM and the CC50 (NCI-H226; [7]) was 22900 nM. The TGI (NCI-H226; read-out: Log TGI (converted)) was 479 nM, the GI50 (NCI-H23) was 186 nM and the CC50 (NCI-H23; [7]) was 933 nM. The GI50 [3] was 1950 nM, the CC50 [3, 7] was 24500 nM and the TGI ([3]; read-out: Log TGI (converted)) was 5370 nM. The GI50 (NCI-H460) was 240 nM, the CC50 (NCI-H460; [7]) was over 100000 nM and the GI50 (NCI-H522) was 186 nM. For the same compound, the CC50 (NCI-H522; [7]) was 1350 nM, the Activity (HCT-116) was “inactive” and the GI50 (HCT-116; HCT-116, 48 h) was under 10 nM. For the same compound, the TGI (HCT-116; HCT-116, 48 h, read-out: Log TGI (converted)) was 100 nM, the GI50 (MDA-MB-231) was 162 nM and the CC50 (MDA-MB-231; [7]) was 851 nM. For the same compound, the GI50 (Hs-578T) was 257 nM, the CC50 (Hs-578T; [7]) was over 100000 nM and the GI50 [4] was 200 nM. For the same compound, the Activity (MDA-MB235) was “inactive”, the GI50 (T47D) was 380 nM and the CC50 (T47D; [7]) was 3890 nM. For the same compound, the GI50 (HCT-15) was 162 nM, the CC50 (HCT-15; [7]) was 3800 nM and the TGI (HCT-15; read-out: Log TGI (converted)) was 575 nM. The GI50 (KM12) was 302 nM, the CC50 (KM12; [7]) was over 100000 nM and the TGI (KM12; read-out: Log TGI (converted)) was 1510 nM. For the same compound, the GI50 (SW-620) was under 10 nM, the CC50 (SW-620; [7]) was over 100000 nM and the Activity (SF-295) was “inactive”. For the same compound, the GI50 (SF-295; SF-295, 48 h) was 589 nM, the GI50 (SF-539) was 257 nM and the CC50 (SF-539; [7]) was over 100000 nM. The TGI (SF-539; read-out: Log TGI (converted)) was 457 nM, the Activity (SNB-75) was “inactive” and the CC50 (SNB-75; SNB-75, 48 h, read-out: Log LC50 (the source's name) (converted)) was over 100000 nM. It also gave a GI50 (LOX IMVI) of 20.9 nM, a CC50 (LOX IMVI; [7]) of 708 nM and a TGI (LOX IMVI; read-out: Log TGI (converted)) of 240 nM. The GI50 (Malme-3M) was 135 nM, the CC50 (Malme-3M; [7]) was 4680 nM and the Activity (SK-MEL-2) was “inactive”. The GI50 (SK-MEL-2; SK-MEL-2, 48 h) was 166 nM, the Activity (SK-MEL-5) was “inactive” and the GI50 (SK-MEL-5; SK-MEL-5, 48 h) was under 10 nM. For the same compound, the TGI (SK-MEL-5; SK-MEL-5, 48 h, read-out: Log TGI (converted)) was 186 nM, the GI50 (UACC-257) was 145 nM and the CC50 (UACC-257; [7]) was 10000 nM. The GI50 [5] was 490 nM, the CC50 [5, 7] was 1700 nM and the TGI ([5]; read-out: Log TGI (converted)) was 562 nM. For the same compound, the GI50 (OVCAR-5) was 257 nM, the CC50 (OVCAR-5; [7]) was 813 nM and the TGI (OVCAR-5; read-out: Log TGI (converted)) was 407 nM. The GI50 (SK-OV-3) was 912 nM, the CC50 (SK-OV-3; [7]) was over 100000 nM and the TGI (SK-OV-3; read-out: Log TGI (converted)) was 3160 nM. The GI50 (786-0) was 19.5 nM, the CC50 (786-0; [7]) was 550 nM and the TGI (786-0; read-out: Log TGI (converted)) was 195 nM. For the same compound, the GI50 (A498) was 234 nM, the CC50 (A498; [7]) was 871 nM and the TGI (A498; read-out: Log TGI (converted)) was 457 nM. It also gave a GI50 (CAKI-1) of 126 nM, a CC50 (CAKI-1; [7]) of 8710 nM and a TGI (CAKI-1; read-out: Log TGI (converted)) of 501 nM. It also gave a GI50 (RXF 393) of under 10 nM, a CC50 (RXF 393; [7]) of 661 nM and a TGI (RXF 393; read-out: Log TGI (converted)) of 162 nM. The GI50 (PC-3) was 170 nM, the CC50 (PC-3; [7]) was 3020 nM and the IC50 (A549 [6]) was 1410 nM. For the same compound, the IC50 (SW480) was 60 nM.
